The values below come from paper PMC12243159 (RSC Medicinal Chemistry, 2025).

SMILES strings stand for the structures.

Common to all, as to type: biochemical
One assay has as its target hCA I (Homo sapiens, UniProt P00915). The assay can be described thus: stopped-flow CO2 hydration assay, hCA I. In a few lines: (§1)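 Recombinant in-house enzyme, preincubated 15 min at room temperature with inhibitor. Inhibitor stock was 0.1 mM in water, diluted down to 0.01 nM. CO₂ (1.7–17 mM) hydration was followed by stopped-flow with 0.2 mM phenol red at 557 nm, in 20 mM HEPES pH 7.5 with 20 mM Na₂SO₄, over 10–100 s. Initial rates came from six traces and were corrected for the uncatalysed rate. Ki was obtained by non-linear least squares, mean of ≥3 measurements.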

The target of a further assay is hCA II (Homo sapiens, UniProt P00918). The assay can be described thus: stopped-flow CO2 hydration assay, hCA II. The method in brief:
as §1

A further assay deals with hCA IX (Homo sapiens, UniProt Q16790). The assay is described as follows: stopped-flow CO2 hydration assay, hCA IX. The following applies: for SI I/IX: ratio of KI hCA I to KI hCA IX; for SI II/IX: ratio of KI hCA II to KI hCA IX.
A further assay concerns the target hCA XII (Homo sapiens, UniProt O43570). The assay is described as follows: stopped-flow CO2 hydration assay, hCA XII. The conditions noted are these: for Ki: KI hCA XII; for SI I/XII: ratio of KI hCA I to KI hCA XII; for SI II/XII: ratio of KI hCA II to KI hCA XII.

hCA XII, sequence (O43570 25-354): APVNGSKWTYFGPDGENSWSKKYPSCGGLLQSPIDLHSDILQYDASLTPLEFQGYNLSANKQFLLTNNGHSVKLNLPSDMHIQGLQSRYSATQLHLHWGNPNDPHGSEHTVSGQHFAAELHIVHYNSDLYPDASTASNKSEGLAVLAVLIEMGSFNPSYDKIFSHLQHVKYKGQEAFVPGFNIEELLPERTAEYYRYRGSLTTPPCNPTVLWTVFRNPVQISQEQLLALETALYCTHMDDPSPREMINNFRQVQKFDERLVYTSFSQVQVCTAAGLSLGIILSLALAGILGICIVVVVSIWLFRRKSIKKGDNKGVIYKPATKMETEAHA
hCA I, sequence (P00915 whole entry): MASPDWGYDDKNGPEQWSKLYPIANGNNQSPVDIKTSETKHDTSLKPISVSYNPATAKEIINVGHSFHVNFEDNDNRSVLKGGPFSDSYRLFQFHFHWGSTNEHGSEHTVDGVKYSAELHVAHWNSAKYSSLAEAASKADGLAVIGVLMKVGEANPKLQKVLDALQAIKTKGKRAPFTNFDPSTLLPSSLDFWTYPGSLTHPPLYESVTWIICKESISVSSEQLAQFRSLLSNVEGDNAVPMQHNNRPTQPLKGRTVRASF

With `COCCOc1cc2ncnc(Nc3cccc(-c4cn(CCOCCOCCOCCOCCOCCC(=O)NCCOc5ccc6oc(=O)ccc6c5)nn4)c3)c2cc1OCCOC` [compound 11, 1-(4-(3-((6,7-Bis(2-methoxyethoxy)quinazoline-4-yl)amino)phenyl)-1H-1,2,3-triazol-1-yl)-N-(2-((2-oxo-2H-chromen-6-yl)oxy)ethyl)-3,6,9,12,15-pentaoxaoctadecan-18-amide], affinity on hCA I was put at a Ki of 70.1 µM. Further, the inhibition constant (Ki) on hCA II was 33.7 µM. In addition, on hCA IX, the affinity corresponds to a Ki of 4.68 µM, the “SI I/IX” value stood at 15.0 and the “SI II/IX” value is 7.21. Moreover, the “KI hCA XII” value on hCA XII (stopped-flow hydration assay) is recorded as “no activity”.
In the case of `COCCOc1cc2ncnc(Nc3cccc(-c4cn(CCOCCOCCOCCNC(=O)Nc5ccc(S(N)(=O)=O)cc5)nn4)c3)c2cc1OCCOC` [compound 7b, 4-(3-(2-(2-(2-(2-(4-(3-((6,7-Bis(2-methoxyethoxy)quinazolin-4-yl)amino)phenyl)-1H-1,2,3-triazol-1-yl)ethoxy)ethoxy)ethoxy)ethyl)ureido)benzenesulfonamide], the affinity on hCA I, expressed as Ki, was 36.1 µM. Further, the Ki on hCA II was 0.95 µM. Further, on hCA IX, the inhibitory constant (Ki) came to 1.12 µM, the “SI I/IX” value was found to be 32.1 and the “SI II/IX” value is listed as 0.85. Further, the Ki on hCA XII (stopped-flow hydration assay) came to 0.0574 µM. At hCA XII, the “SI I/XII” value is on record as 628 and the “SI II/XII” value is reported as 16.6.
On to `COCCOc1cc2ncnc(Nc3cccc(-c4cn(CCOCCOCCOCCNC(=S)Nc5ccc(S(N)(=O)=O)c(C)c5Br)nn4)c3)c2cc1OCCOC` [compound 9, 4-(3-(2-(2-(2-(2-(4-(3-((6,7-Bis(2-methoxyethoxy)quinazolin-4-yl)amino)phenyl)-1H-1,2,3-triazol-1-yl)ethoxy)ethoxy)ethoxy)ethyl)thioureido)-3-bromo-2-methylbenzenesulfonamide], for which the Ki at hCA I was found to be 4.91 µM; at hCA II, 0.531 µM; on hCA IX, 1.34 µM; at hCA XII (stopped-flow hydration assay), 0.0698 µM. On hCA IX, the “SI I/IX” value is given as 3.65. Also, the “SI II/IX” value at hCA IX came to 0.39. The “SI I/XII” value on hCA XII stood at 70.3. Moreover, the “SI II/XII” value on hCA XII was 7.61.
Molecule `COCCOc1cc2ncnc(Nc3cccc(-c4cn(CCOCCOCCOCCNC(=S)NCCc5ccc(S(N)(=O)=O)cc5)nn4)c3)c2cc1OCCOC` [compound 8d, 4-(16-(4-(3-((6,7-Bis(2-methoxyethoxy)quinazolin-4-yl)amino)phenyl)-1H-1,2,3-triazol-1-yl)-4-thioxo-8,11,14-trioxa-3,5-diazahexadecyl)benzenesulfonamide] yielded a Ki on hCA I of 0.923 µM. Further, affinity on hCA II was put at a Ki of 0.106 µM. Also, at hCA IX, the affinity, expressed as Ki, was 0.028 µM; the “SI I/IX” value is on record as 32.6; the “SI II/IX” value worked out at 3.73. In addition, on hCA XII (stopped-flow hydration assay), the Ki was 0.00649 µM. For the same molecule, on hCA XII, the “SI I/XII” value worked out at 142 and the “SI II/XII” value stood at 16.3.
In the case of `COCCOc1cc2ncnc(Nc3cccc(-c4cn(CCOCCOCCOCCOCCOCCNC(=O)Nc5ccc(S(N)(=O)=O)cc5)nn4)c3)c2cc1OCCOC` [compound 12b, 4-(3-(17-(4-(3-((6,7-Bis(2-methoxyethoxy)quinazolin-4-yl)amino)phenyl)-1H-1,2,3-triazol-1-yl)-3,6,9,12,15-pentaoxaheptadecyl)ureido)benzenesulfonamide], the Ki is 24.8 µM at hCA I, 0.0908 µM at hCA II, 5.62 µM at hCA IX and 0.0753 µM on hCA XII (stopped-flow hydration assay). For the same molecule, on hCA IX, the “SI I/IX” value is 4.41. Besides, the “SI II/IX” value on hCA IX came to 0.02. In addition, the “SI I/XII” value on hCA XII is 329. The “SI II/XII” value at hCA XII came out at 1.21.
